# NSD2 inh = NSD2 histone methyltransferase inhibitors, primary screen, biochemical, AlphaScreen, single concentration, set 2. Histone-lysine N-methyltransferase NSD2 (Homo sapiens), O96028. 0.54% of 310,000 active. inhibition, % at 12.5 µM. AID 743445, 2014. NSD2 peptide methylation, 120 min
# Casp6 inh = human caspase-6 inhibitors, primary screen, biochemical, VEID-R110 fluorescence, single point, set 2 | P55212 | purified caspase-6, Z-VEID-R110 cleavage fluorescence | inhibition, % at 12.5 µM | 0.53% of 350,000 active | AID 686996, 2013;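 active means mean inhibition across replicates at least about 35%, with every replicate also reaching that limit, limit read from the data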;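 further: 0% = median of neutral control wells and 100% = no fluorescence left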
# NS3 helicase inh = inhibitors of HCV NS3 helicase, primary screen, biochemical, Cy5 molecular beacon fluorescence. 0.56% of 290,000 active. NS3 helicase DNA unwinding. inhibition, % at 10.9 µM;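 active means inhibition above the mean of all tested compounds plus 3 SD, set per campaign, cut at about 35% in these data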;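 further: 0% = DMSO wells and 100% = thioflavine S control wells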
#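 Measured by: Cy5 fluorescence, 0 and 60 min reads / Assay system: NS3 helicase fragment of HCV / Control set: low DMSO, high thioflavine S at 110 µM / Times: 1 h reaction at 25 °C, ATP-initiated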
# DNMT1 inh = human DNMT1 methyltransferase inhibitors, primary screen, biochemical, molecular beacon, fluorescence, HinP1I cleavage, uHTS | DNA (cytosine-5)-methyltransferase 1 (Homo sapiens), P26358 | inhibition (reported as % activation of signal), % at 10 µM | 0.83% of 360,000 active | AID 588458, 2011
# Target sequence (P26358 504-1616 limits assumed): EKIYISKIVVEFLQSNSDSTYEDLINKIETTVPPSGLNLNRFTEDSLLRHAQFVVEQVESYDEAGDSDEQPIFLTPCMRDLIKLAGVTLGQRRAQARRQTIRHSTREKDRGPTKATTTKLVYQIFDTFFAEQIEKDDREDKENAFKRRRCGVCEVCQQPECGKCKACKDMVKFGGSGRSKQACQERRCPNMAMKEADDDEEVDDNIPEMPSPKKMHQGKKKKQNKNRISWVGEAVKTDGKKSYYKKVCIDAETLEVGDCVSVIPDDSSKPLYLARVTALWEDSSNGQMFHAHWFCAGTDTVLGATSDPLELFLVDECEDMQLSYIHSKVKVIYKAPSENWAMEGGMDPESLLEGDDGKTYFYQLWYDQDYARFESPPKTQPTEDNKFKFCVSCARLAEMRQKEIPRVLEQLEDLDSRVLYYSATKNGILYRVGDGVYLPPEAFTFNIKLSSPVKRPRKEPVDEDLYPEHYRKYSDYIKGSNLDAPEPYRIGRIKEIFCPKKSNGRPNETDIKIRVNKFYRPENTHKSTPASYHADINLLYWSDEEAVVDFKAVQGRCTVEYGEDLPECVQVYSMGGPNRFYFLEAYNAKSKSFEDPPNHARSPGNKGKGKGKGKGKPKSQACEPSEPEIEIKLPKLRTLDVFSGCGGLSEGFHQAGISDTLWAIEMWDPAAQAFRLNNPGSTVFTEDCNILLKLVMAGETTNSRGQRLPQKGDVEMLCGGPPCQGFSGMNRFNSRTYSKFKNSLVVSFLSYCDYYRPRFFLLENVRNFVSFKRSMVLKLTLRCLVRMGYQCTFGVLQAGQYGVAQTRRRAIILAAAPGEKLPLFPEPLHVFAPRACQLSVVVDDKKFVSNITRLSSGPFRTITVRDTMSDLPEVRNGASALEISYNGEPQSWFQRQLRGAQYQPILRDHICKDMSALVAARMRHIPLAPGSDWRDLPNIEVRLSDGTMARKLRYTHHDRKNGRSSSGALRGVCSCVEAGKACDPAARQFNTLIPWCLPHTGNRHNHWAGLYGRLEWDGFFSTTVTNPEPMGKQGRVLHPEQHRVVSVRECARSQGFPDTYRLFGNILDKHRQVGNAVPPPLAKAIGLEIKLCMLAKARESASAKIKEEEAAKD
# Beacon interf DR = spectral interference with molecular beacon fluorescence, dose response, artefact control for DNMT1 inhibitor project, biochemical, fluorescent molecular beacon. shares compounds with DNMT1 inh. spectral interference counter-screen. IC50, µM. 200 tested, under 10 active. AID 602382, 2012; call rule not given here
# DNMT1 confirm = DNMT1 methyltransferase inhibitor retest, confirmation, biochemical, molecular beacon, fluorescence, single concentration; shares compounds with DNMT1 inh; DNMT1 molecular beacon HinP1I cleavage; inhibition, % at 10 µM; 8% of 2,300 active; AID 602385, 2012;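 active means average inhibition of at least 30% in the single-concentration confirmation test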
# Beacon interf = shows spectral interference in the DNMT1 beacon assay; 1% of 2,300 active; AID 602387; DNMT1 molecular beacon spectral interference counterscreen, fluorescence 485/520; shares compounds with DNMT1 inh; activation (fluorescence interference), % at 10 µM;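 active means activation of at least 30% at 10 µM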;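 further: DNMT1 catalytic domain with a HinP1I cleavage step and a FAM/dabcyl DNA beacon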
# The depositor's hits bear a star; · = no result given. In the library only some 1.5% were active in any assay of this set; here they are far more common. Unless noted, no stated cut-off is given here; in the data, active means inhibition above about 50%; inactive means the rest.
SMILES,NSD2 inh,Casp6 inh,NS3 helicase inh,DNMT1 inh,DNMT1 confirm,Beacon interf,others
C[C@@H]1CN([C@H](C)CO)C(=O)c2cc(NS(=O)(=O)c3cn(C)cn3)ccc2O[C@@H](C)CCCCO[C@H]1CN(C)Cc1ccccc1,·,4,·,·,·,·,
COc1ccc(-c2ccc3c(=O)cc(-c4ccsc4)oc3c2)cn1,·,-3,·,53*,1,2,
N#Cc1nc(-c2ccc(OCc3ccc(Cl)cc3)cc2)oc1N1CCC(C(N)=O)CC1,-3,-1,-12,67*,-1,2,
O=C(C[C@@H]1C=C[C@@H](NC(=O)c2ccc3c(c2)OCO3)[C@H](CO)O1)NCc1ccc(F)cc1,·,-2,·,·,·,·,
C[C@@H](NC(=O)[C@@H]1[C@@H](CO)[C@@H]2Cn3c(ccc(-c4ccncc4)c3=O)[C@H]1N2C)c1ccccc1,·,0,·,·,·,·,
Cc1cc(/C=C2\C(=N)N3C(SCc4ccccc4)=NSC3=NC2=O)c(C)n1Cc1ccccc1,24,·,8,14,·,·,
CCOC(=O)/C=c1/s/c(=C/c2ccc3cc(OC)ccc3c2)c(=O)n1CC(=O)NCc1ccc2c(c1)OCO2,0,-9,·,54*,1,4,
CC(=O)c1ccc(N=Cc2c(O)n(-c3cc(Cl)ccc3N3CCOCC3)c(=O)c3ccccc23)cc1,1,·,-2,86*,4,5,
CN(c1ccccc1)S(=O)(=O)c1ccc(C(=O)NNC(=O)c2ccccc2)cc1,-2,5,·,2,·,·,
O=C(C[C@@H]1CC[C@@H](NC(=O)Nc2cc(F)ccc2F)[C@H](CO)O1)NCc1ccc2c(c1)OCO2,·,-1,·,·,·,·,
CC1(C)Cc2c(c(-c3ccccc3)[nH]c(=O)c2C#N)CS1,0,-3,-5,0,·,·,
Cc1cc(C(=O)C(C)Cl)c(C)n1Cc1ccco1 (stereo not drawn),4,2,14,65*,1,-1,
C[C@H](CO)N1C[C@H](C)[C@H](CN(C)C(=O)Nc2ccccc2)Oc2ncc(C#Cc3ccc(C(F)(F)F)cc3)cc2C1=O,·,1,·,·,·,·,
O=C(Nc1ccc2nc(-c3ccco3)c(-c3ccco3)nc2c1)N1CCN(c2ccccn2)CC1,1,·,17,93*,0,-2,
COC(=O)c1ccc(CCc2cc(O)ccc2O)cc1,3,·,·,72*,4,5,
COc1cc(/C=C2/SC(=O)N(Cc3ccccc3Cl)C2=O)ccc1OCc1ccncc1,5,·,-2,64*,7,8,
Cc1nnc2sc(-c3ccc(NC(=O)c4ccc(-c5ccc(Cl)cc5Cl)o4)cc3)nn12,·,·,1,65*,8,1,
O=C1CN(S(=O)(=O)Cc2ccccc2)C[C@H]2[C@@H](c3ccc(C#Cc4ccccc4)cc3)[C@@H](CO)N12,·,5,·,·,·,·,
CCC(=O)Nc1cc(C(=O)O)ccc1S(=O)(=O)c1ccc(C)cc1,19,15,14,63*,-1,1,
CN1CCCN(S(=O)(=O)c2ccc(Cl)c(Cl)c2)CC1,11,-9,-6,3,·,·,
COc1ccccc1-c1csc(-n2ncc(C#N)c2N)n1,-5,2,-24,76*,12,0,
CO[C@H]1CN(C)C(=O)c2ccc(NC(C)=O)cc2OC[C@H](C)N(Cc2ccccc2F)C[C@H]1C,·,-1,·,·,·,·,
CCn1cc(S(=O)(=O)NCCc2ccc(OC)c(OC)c2)cn1,3,-5,7,83*,3,0,
C[C@H]1CN([C@@H](C)CO)C(=O)c2ccccc2-c2ccccc2CO[C@@H]1CN(C)Cc1cccnc1,·,-1,·,·,·,·,
